ABCB6 inh 2 – blocks the human ABCB6 transporter; fluorescence ratio to DMSO, % at 10 µM; 0.19% of 360,000 active; K562-ABCB6 porphyrin accumulation, flow cytometry, 1 h; active compounds read low; Q9NP58;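 active = fluorescence ratio to DMSO below 75%, the collection mean minus 3 SD; inconclusive = too few cells collected in the well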;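 note: signal is porphyrin accumulated inside mitochondria; lower ratio means ABCB6 inhibition with less porphyrin fluorescence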
V-ATPase pHluor – yeast V-ATPase proton transport regulation by pHLuorin | 0.37% of 350,000 active | AID 504577 | S. cerevisiae, pHLuorin cytosolic pH fluorescence | response, % at 10 µM; in the data active = response mostly above about 7.3%, no sharp cut-off; inactive = mostly below about 5.4%; note: actives read high
pCIP destab – compounds decreasing mouse p/CIP protein stability; Q05BA5; F442A p/CIP-EGFP cells, EGFP fluorescence, 16 h; decrease of EGFP signal, % at 10 µM; 0.01% of 290,000 active;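 active = EGFP signal decrease of at least 30% at 10 µM or well 3 SD below plate mean, unless failing retest; inactive = the rest, including hits failing retest or dose response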
Target sequence (Q05BA5 1-1403): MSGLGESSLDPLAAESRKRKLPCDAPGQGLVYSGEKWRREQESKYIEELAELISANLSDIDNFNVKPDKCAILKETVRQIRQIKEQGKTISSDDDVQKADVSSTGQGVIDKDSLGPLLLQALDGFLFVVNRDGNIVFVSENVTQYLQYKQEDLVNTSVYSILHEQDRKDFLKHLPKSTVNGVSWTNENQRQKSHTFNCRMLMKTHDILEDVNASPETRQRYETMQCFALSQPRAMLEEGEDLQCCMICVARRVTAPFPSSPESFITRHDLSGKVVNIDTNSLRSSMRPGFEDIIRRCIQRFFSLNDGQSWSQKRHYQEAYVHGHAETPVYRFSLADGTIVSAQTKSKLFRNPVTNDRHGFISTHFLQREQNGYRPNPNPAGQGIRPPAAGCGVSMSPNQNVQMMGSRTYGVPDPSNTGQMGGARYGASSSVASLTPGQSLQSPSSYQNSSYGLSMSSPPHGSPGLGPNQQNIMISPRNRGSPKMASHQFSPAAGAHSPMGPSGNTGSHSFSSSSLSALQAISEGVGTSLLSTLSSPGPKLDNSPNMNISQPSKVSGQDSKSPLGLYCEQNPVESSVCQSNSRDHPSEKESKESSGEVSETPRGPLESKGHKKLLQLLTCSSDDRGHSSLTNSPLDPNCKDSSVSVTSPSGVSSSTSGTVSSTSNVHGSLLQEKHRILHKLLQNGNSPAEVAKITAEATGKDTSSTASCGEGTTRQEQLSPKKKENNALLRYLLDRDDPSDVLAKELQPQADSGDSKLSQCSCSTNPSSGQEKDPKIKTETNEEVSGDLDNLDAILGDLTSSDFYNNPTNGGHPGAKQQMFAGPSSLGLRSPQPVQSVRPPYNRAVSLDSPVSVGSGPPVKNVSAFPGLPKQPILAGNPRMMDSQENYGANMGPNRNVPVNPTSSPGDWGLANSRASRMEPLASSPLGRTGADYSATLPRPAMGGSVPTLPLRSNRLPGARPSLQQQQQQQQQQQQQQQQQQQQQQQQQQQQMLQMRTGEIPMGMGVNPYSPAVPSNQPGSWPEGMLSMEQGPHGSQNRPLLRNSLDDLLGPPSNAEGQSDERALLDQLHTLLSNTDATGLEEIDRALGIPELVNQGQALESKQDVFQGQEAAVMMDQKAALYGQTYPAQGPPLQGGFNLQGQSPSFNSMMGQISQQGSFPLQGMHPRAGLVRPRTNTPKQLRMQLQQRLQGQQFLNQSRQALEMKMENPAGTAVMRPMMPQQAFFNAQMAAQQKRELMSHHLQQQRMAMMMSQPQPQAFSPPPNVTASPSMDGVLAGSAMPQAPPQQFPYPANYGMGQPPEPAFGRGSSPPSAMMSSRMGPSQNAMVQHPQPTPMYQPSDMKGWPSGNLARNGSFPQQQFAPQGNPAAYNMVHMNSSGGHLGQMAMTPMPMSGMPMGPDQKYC
Dynein transport – dynein cargo transport inhibition | 3617.4 mouse cells, GR-EGFP nuclear translocation imaging; test concentration mostly 20 µM; stimulated with dexamethasone, 1 µM; active compounds read low | z-score, hits read low | 0.47% of 220,000 active;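 active = plate z-score of nuclear minus cytoplasmic receptor signal below a set negative limit, without overly bright fluorescence or cell loss, cut at about -3.5 in these data, passing the limit was not always enough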;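 note: z-score of nuclear minus cytoplasmic ring GR-EGFP intensity difference per well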
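medium = tetracycline-free induction medium containing charcoal-stripped FBS | probe or stimulus = dexamethasone, 1.0 µM final | timing = 48 h induction, then 1 h compound, then 30 min agonist, 37 °C | detection = automated 10x imaging of fixed Hoechst-stained cells | read-out basis = nuclear versus cytoplasmic GR-EGFP signal, averaged per well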
Cl transport mod – modulates chloride dependent transport by human KCC2. Q9H2X9. KCC2 cells, thallium flux FluoZin-2 fluorescence. B-score of Tl+ flux slope (higher = more flux/activation; lower = inhibition) at 10 µM. 2.2% of 190,000 active. AID 1456;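 active = thallium flux slope and its plate-corrected score both differing from the plate sample mean at a set confidence after two filtering rounds, in either direction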;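 note: slope of fluorescence scaled to starting intensity during 10 to 20 s after thallium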
KCC2 secondary – confirmation of human KCC2 transport modulators. shares compounds with Cl transport mod. HEK293-KCC2, thallium flux, FluoZin2 fluorescence; active compounds read high. normalised thallium flux (F/F0 slope) at 10 µM. 15% of 3,700 active;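 active = thallium flux slope above the same plate's solvent-only control mean plus 3 SD; inconclusive = the two replicate wells disagree; inactive = no significant difference from solvent-only control wells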
KCC2 bumet counter – thallium flux persisting under bumetanide in KCC2 cells, counter-screen secondary assay | normalized thallium flux at 10 µM | HEK293-KCC2 + bumetanide/ouabain, thallium flux FluoZin2; active compounds read high | shares compounds with Cl transport mod | 49% of 3,700 active;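 active = thallium entry rate above the same plate's blocked-transporter control wells by more than 3 SD; inconclusive = the two repeat wells disagree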;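 note: raw slope of fluorescence over initial fluorescence between 10 and 20 s after thallium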
KCC2 secondary2 – KCC2 (human) modulation, second secondary assay; shares compounds with Cl transport mod; HEK293-KCC2, thallium flux FluoZin2 fluorescence; actives lie on both sides; F/F0 rise rate, 10–20 s post-thallium; normalized thallium flux at 10 µM; 23% of 3,700 active;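 active = thallium flux slope more than 3 SD above or below the plate's solvent-only control mean, mostly below; inconclusive = the two repeat wells disagreed; inactive = no significant shift from solvent-only controls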
HEK293 Tl flux – acts in parental HEK cells, KCC2 counter-screen; AID 1716; 46% of 3,700 active; thallium flux rate (normalised fluorescence) at 10 µM; HEK293 parental cells, thallium flux FluoZin2, ouabain; baseline-ratio fluorescence slope, 10–20 s after thallium; shares compounds with Cl transport mod;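 active = thallium flux rate significantly above the same plate's solvent-only control wells, beyond their mean plus 3 SD; inconclusive = the two replicate wells gave conflicting results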
KCC2 retest ouab – modulates human KCC2 on retest with ouabain. shares compounds with Cl transport mod. HEK293-KCC2, thallium flux FluoZin2 fluorescence; bidirectional: low = inhibitor, high = activator. raw Tl+ flux slope (below DMSO = inhibition, above = activation) at 10 µM. 48% of 3,700 active;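 active = thallium flux slope beyond 3 SD from same-plate DMSO control mean in most replicates, usually higher, sometimes lower; inconclusive = repeat tests gave conflicting results; inactive = no significant difference from controls in most replicates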;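 note: slope of initial-normalized fluorescence between seconds 10 and 20 after thallium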
HEK293 Tl flux2 – acts in parental HEK cells, second KCC2 counter-screen; 33% of 3,700 active; thallium flux slope at 10 µM; shares compounds with Cl transport mod; AID 1718; HEK293 parental, thallium flux FluoZin-2 fluorescence slope;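 active = thallium flux slope above the same plate's solvent-control mean plus 3 SD in both duplicate wells; inconclusive = duplicate wells that disagreed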;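 note: run without ouabain in cells lacking the KCC2 cotransporter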
A number is an active result; – = inactive; ? = inconclusive; · = no result shown. The sample as a whole holds a higher share of hits than the screen did.

SMILES | ABCB6 inh 2 | V-ATPase pHluor | pCIP destab | Dynein transport | Cl transport mod | KCC2 secondary | KCC2 bumet counter | KCC2 secondary2 | HEK293 Tl flux | KCC2 retest ouab | HEK293 Tl flux2
Cc1ccccc1C(=O)Nc1ccccc1C(=O)N/N=C\c1ccco1 | – | – | – | – | – | · | · | · | · | · | ·
CC(=O)Nc1cccc2ccc(O)cc12 | – | – | · | · | · | · | · | · | · | · | ·
CCc1ccc(C(C)NC(=O)c2ccc3c(c2)OCO3)cc1 (stereo not given) | – | – | – | · | · | · | · | · | · | · | ·
O=C(Cc1cccs1)N/N=C\c1ccc([N+](=O)[O-])s1 | – | – | – | – | – | · | · | · | · | · | ·
CCOC(=O)N(C)C[C@@H]1OCc2cnnn2CCCC(=O)N([C@H](C)CO)C[C@H]1C | – | – | · | · | · | · | · | · | · | · | ·
COc1ccc(CCn2c(C)nc3c(c(=O)c4ccccc4n3C)c2=O)cc1 | – | – | – | – | – | · | · | · | · | · | ·
CCc1nc2c(OCc3ccc(OC(F)F)cc3)cccn2c1N(C)C(=O)c1ccco1 | – | · | · | · | · | · | · | · | · | · | ·
CC1(C(=O)NS(=O)(=O)c2cccc(Cl)c2)CCN1C(=O)C/C=C/c1ccccc1 (stereo not given) | – | · | · | · | · | · | · | · | · | · | ·
Cc1cc(C)c2cc(C#N)c(N3CCCC3)nc2c1 | – | – | – | – | 8.7 | – | – | – | – | – | –
CCOC(=O)c1ccc(NC(=S)NC(=O)c2cncc(Br)c2)cc1 | – | – | – | · | · | · | · | · | · | · | ·
C=C1C(=O)[C@]23C[C@H]1CCC2[C@]1(C)CCC[C@@](C)(C(=O)O)C1C[C@@H]3O (stereo not given in full) | – | · | · | · | · | · | · | · | · | · | ·
C=CCNC(=S)Nc1nc2c(cc1C(=O)OCC)COC(C)(C)C2 | – | – | – | – | 8.5 | – | 0.022 | – | 0.02 | 0.029 | 0.021
CN(C)C(CNS(=O)(=O)c1ccc(Cl)cc1F)c1ccco1 (stereo not given) | – | – | · | · | · | · | · | · | · | · | ·
Cc1cc(=O)oc2cc(OCC(=O)Nc3ccccc3C(N)=O)c(Cl)cc12 | – | – | – | · | · | · | · | · | · | · | ·
CC1(C)NC(=O)N(CC(=O)Nc2nc(-c3ccc(F)cc3)cs2)C1=O | – | – | – | – | -4.9 | – | – | 0.024 | – | 0.013 | ?
CCCCC[C@H](O)/C=C/[C@H]1CCC(=O)[C@@H]1CCCCCCC(=O)N1CCCCC1CO (stereo not given in full) | – | – | – | · | · | · | · | · | · | · | ·
c1ccc(CCC2CCCCN2Cc2nc(-c3ccc4c(c3)OCO4)no2)nc1 (stereo not given) | – | – | – | – | · | · | · | · | · | · | ·
Cc1cccc(-n2cc(-c3ccc([N+](=O)[O-])cc3)[nH]c2=S)c1 | – | – | – | – | 5.14 | ? | 0.0168 | – | 0.0188 | 0.0278 | 0.0152
O=C(O)c1ccc(CSc2nnc(COc3ccc(Cl)cc3Cl)o2)cc1 | – | – | – | – | -3.11 | – | ? | – | – | – | –
CCCCC[C@H](C)N1C[C@@H](COCc2ccccc2)Oc2cc(N3CCC[C@H]3C(N)=O)ccc2S1(=O)=O | – | · | · | · | · | · | · | · | · | · | ·
O=C(CSc1nc2c(c(=O)[nH]1)CCC2)Nc1ccc(F)cc1 | – | – | – | · | · | · | · | · | · | · | ·
CCC(=O)Nc1cccc(NC(=O)c2ccccc2Cl)c1 | – | – | – | – | – | · | · | · | · | · | ·
CCC1CCCCN1S(=O)(=O)c1ccc(C(=O)Nc2nnc(-c3ccccc3Cl)o2)cc1 (stereo not given) | – | – | – | – | 19 | 0.015 | 0.071 | – | 0.034 | 0.042 | ?
COc1ccc(OCCN2C(=O)NC(C)(c3ccc(C)cc3)C2=O)cc1 (stereo not given) | – | – | – | – | 4 | – | – | – | – | – | –
CCSC(=S)c1c(C)[nH]n(-c2ccccc2)c1=O | – | – | – | – | 101 | 0.046 | 0.1 | – | 0.061 | 0.067 | 0.028
SMILES | ABCB6 inh 2 | V-ATPase pHluor | pCIP destab | Dynein transport | Cl transport mod | KCC2 secondary | KCC2 bumet counter | KCC2 secondary2 | HEK293 Tl flux | KCC2 retest ouab | HEK293 Tl flux2
CNC(=O)C1CC(=O)N(Cc2ccc(OC)c(OC)c2)C(=Nc2ccc(OC)cc2)S1 (stereo not given) | – | – | – | – | – | · | · | · | · | · | ·
O=C(CSc1nnc(SCc2cccc3ccccc23)s1)N/N=C/c1c[nH]c2ccccc12 | – | – | – | – | -3.9 | 0.0057 | 0.014 | 0.024 | 0.0089 | 0.024 | ?
COCCNC(=O)C1(C)CCCN(Cc2ccccc2N(C)C)C1 (stereo not given) | – | · | · | · | · | · | · | · | · | · | ·
CCN1C(=O)N[C@@H](CCc2ccccc2)C(C(C)=O)=C1C | – | – | · | · | · | · | · | · | · | · | ·
CCc1ccc(OCCNC(=O)c2ccccc2SCc2ccccc2)cc1 | – | – | – | – | · | – | ? | 0.024 | – | 0.015 | –
CC(C)Cn1c(=O)c(C(=O)NCc2ccccn2)c(O)c2ccccc21 | – | – | – | – | – | · | · | · | · | · | ·
CCOc1ccc(NC(=O)c2ccc3c(c2)CCN3S(C)(=O)=O)cc1 | – | – | – | · | · | · | · | · | · | · | ·
O=C(CSc1ncccc1-c1nc2ccccc2[nH]1)N1CCN(c2ccccc2F)CC1 | – | – | – | – | -3.98 | – | – | 0.0251 | – | ? | –
c1ccc2c(c1)OCC(c1nnc3sc(-c4ccc5c(c4)OCO5)nn13)O2 (stereo not given) | – | – | – | – | · | · | · | · | · | · | ·
CC(C)Oc1cc(F)ccc1-c1cc(C(=O)Nc2cccc(C(F)(F)F)c2)[nH]n1 | – | · | · | · | · | · | · | · | · | · | ·
CC1=NN(c2nc3ccccc3[nH]2)C(=O)C1Cc1ccccc1 (stereo not given) | – | – | – | – | 8.58 | – | 0.0163 | – | 0.0161 | 0.0273 | 0.0193
O=C(Cc1ccc(F)cc1)NCCc1cnc[nH]1 | – | – | – | · | · | · | · | · | · | · | ·
Cc1[nH]c(N=Nc2ccccc2)nc1N=Nc1ccccc1 | – | – | – | – | 76 | 0.04 | 0.14 | 0.059 | 0.096 | 0.098 | 0.027
C#CCOc1ccc(CNC[C@H]2O[C@@H](n3ccc(=O)[nH]c3=O)[C@H](O)[C@@H]2O)cc1 | – | · | · | · | · | · | · | · | · | · | ·
CC(C)(C)C(=O)/C=c1\[nH]c(=O)/c(=C\c2ccc(C#N)cc2)s1 | – | – | – | – | 30.2 | 0.0186 | 0.05 | – | ? | 0.0477 | ?
Cc1ccc(C(=O)NC(=S)NNS(=O)(=O)c2ccc(C)cc2)cc1 | – | – | – | – | 6.17 | 0.0173 | 0.0234 | – | 0.00924 | – | 0.0124
O=C(Nc1cc(=O)[nH]c2nc(-c3ccccc3)nn12)c1ccccc1Cl | – | – | – | – | -3.2 | – | – | – | – | ? | ?
